Results as given in PubChem BioAssay AID651560 (Sanford-Burnham Center for Chemical Genomics, 2012).
The campaign covered roughly 360,000 compounds. About 820 (0.23%) were called active. The sample holds actives, similar compounds and a random draw of the others, so the mix is not that of the screen. Values without a mark were called inactive.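 Rule for the calls: active = compounds that cut the enzyme signal by at least half of the control window in the single-dose screen; inactive = the rest.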

Each compound was assayed against Low molecular weight phosphotyrosine protein phosphatase (Homo sapiens) (UniProt P24666) (assay: LMPTP phosphatase inhibitors, primary screen, biochemical, fluorescence intensity, uHTS (AID 651560;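 note: plate controls were DMSO wells with enzyme plus substrate for no effect and substrate without enzyme for full effect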)). Settings: recombinant LMPTP-A, OMFP fluorogenic substrate, at 20 µM, active compounds read high.
Sequence of Low molecular weight phosphotyrosine protein phosphatase (Homo sapiens) (P24666 whole entry, looked up): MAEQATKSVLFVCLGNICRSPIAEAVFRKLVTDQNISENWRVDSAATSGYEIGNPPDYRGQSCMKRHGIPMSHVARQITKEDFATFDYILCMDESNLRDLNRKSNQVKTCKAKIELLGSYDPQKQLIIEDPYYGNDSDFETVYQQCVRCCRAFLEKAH
In short: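 test system = LMPTP-A | amount = 0.625 nM LMPTP-A final | reagent = fluorogenic phosphatase substrate OMFP at 400 µM final | incubation = 50 min at room temperature | benchmarks = no-enzyme low control, uninhibited high control | medium = Bis-Tris pH 6.0, DTT, detergent | signal = fluorescence intensity of OMFP turnover product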
`Cc1cccc(OCC(O)CN2CCN(CCN3C(=O)c4cccc5cccc(c45)C3=O)CC2)c1C` (centres undefined) gave an inhibition of 8.73%.
Work on `O=C(CCN1C(=O)[C@@H]2Cc3ccccc3CN2C1=O)NCc1ccccc1` yielded an inhibition of 0.0399%.
For `O=c1c2cc(-c3ccccc3)sc2nc2n1N=C(c1cccs1)CS2`, the inhibition was 61.5% (active).
In the case of `CCOC1=C2CN(S(=O)(=O)c3ccc(C)cc3)[C@H](c3cccs3)C[C@H]2[C@H]2C(=O)N(c3ccccc3)C(=O)[C@H]2C1`, the inhibition is reported as 0.231%.
Work on `COCc1ccc(CN2CCC(Oc3ccc(C(=O)NCc4ccccn4)cc3)CC2)o1` yielded an inhibition of -0.769%.
`Cc1cc(-c2nc(C)c(-c3nnc(SCC(=O)Nc4ccccc4)n3C)s2)no1` gave an inhibition of -0.511%.
With `COc1cnc(SCc2ccc(Cl)c(Cl)c2)nc1Cl` the inhibition was 3.06%.
For `Fc1ccccc1OCCSc1nc2ccccc2o1`, the inhibition was 1.37%.
`CCCn1c(N)c(N(CCOC)C(=O)C2CCCC2)c(=O)[nH]c1=O` showed an inhibition of -0.34%.
In the case of `COc1ccc(C#Cc2c(-c3ccc(OC)cc3)oc3ccc(-c4ccc5c(c4)OCO5)cc23)cc1`, the inhibition is reported as 0.696%.
In the case of `CCC(C)c1ccccc1NC(=O)CN(C)CC(=O)Nc1ccccc1SC` (centres undefined), the inhibition is reported as -7.1%.
`CC1CCCC(C)N1C(=O)COC(=O)c1ccccc1C(=O)c1ccccc1` (centres undefined) gave an inhibition of -1.53%.
Compound `COc1ccccc1C(CNC(=O)c1cccc(NS(=O)(=O)c2ccc(Br)cc2)c1)N(C)C` (centres undefined) has an inhibition of -1.5%.
`OCCC#Cc1ccc(CN2CCN(Cc3ccsc3)C(CCO)C2)cc1` (centres undefined) showed an inhibition of 1.89%.
Work on `Cc1cc(F)ccc1NC(=O)C(C)n1c2ccccc2c2nc(=O)cc(C)n21` (centres undefined) yielded an inhibition of -1.13%.
`O=C(CSc1ccc(-c2ccccn2)nn1)Nc1ccccc1` gave an inhibition of 0.337%.
For `Cc1ncc([N+](=O)[O-])n1CCOC(=O)c1ccc(Br)cc1`, the inhibition was -0.676%.
Work on `CCCc1ccc(-c2c(C)sc(NC(=O)c3ccnn3C)c2C#N)cc1` yielded an inhibition of 1.55%.
Work on `CNc1cnc(-c2cc(OC)c(OC)c(OC)c2)cn1` yielded an inhibition of 0.718%.
With `CCN([C@H](CO)C(C)C)S(=O)(=O)c1ccccc1Br` the inhibition was -1.46%.
`Cc1ccccc1NC(=O)Cc1nc(COC(=O)CNC(=O)c2ccc(Cl)cc2Cl)cs1` gave an inhibition of 0.684%.
For `Cc1cccc(NC(=O)CSc2nnc(CCCCCNC(=O)OC(C)(C)C)o2)c1C`, the inhibition was -0.643%.
Work on `CCn1ccnc1CNC(=O)CC1C(=O)NCCN1CCCc1ccccc1` (centres undefined) yielded an inhibition of -2.22%.
`Cc1ccc(S(=O)(=O)N2[C@@H](c3ccc(Br)cc3)C(C(=O)O)=C[C@H]2CC2CCCC2)cc1` showed an inhibition of 0.284%.
Work on `CCCN1C(=O)C(NS(=O)(=O)c2ccc(N)cc2)(C(F)(F)F)C(C(=O)OC)=C1C` (centres undefined) yielded an inhibition of -1.38%.
`O=C(CCc1nc2sc3c(c2c(=O)[nH]1)CCCC3)NCC(=O)Nc1ccccc1Br` showed an inhibition of 9.36%.
`CC(Oc1ccc(F)cc1F)C(=O)/C=C/N(C)C` (centres undefined) was tested, and the inhibition was 0.234%.
`CCOC(=O)Cn1c2c(c(-c3ccccc3OC)cc1=O)CCCC2` was tested, and the inhibition was 2.39%.
Work on `C[C@H]1CN([C@@H](C)CO)S(=O)(=O)c2ccc(-c3cccc(F)c3)cc2O[C@@H]1CN(C)C` yielded an inhibition of -1.08%.
`O=c1ccc2c(-c3ccccc3S(=O)(=O)O)c3ccc(O)c(O)c3oc-2c1O` was tested, and the inhibition was 58.1% (active).
`O=S(=O)(NN=C1CCCCCCC1)c1ccc(Br)cc1` was tested, and the inhibition was 0.285%.
With `Cc1ccc(S(=O)(=O)N[C@@H](Cc2ccccc2)C(=O)N2CCC(C(=O)N[C@H](C(=O)O)C(C)O)CC2)cc1` (some centres undefined) the inhibition was -1.25%.
`O=C(CN1CCN(C(=O)c2ccco2)CC1)Nc1ccc2c(c1)OCO2` showed an inhibition of -0.639%.
Work on `NS(=O)(=O)c1ccc(NC(=S)NNC(=O)c2cccs2)cc1` yielded an inhibition of -0.673%.
For `O=C(O)COCC(=O)NCc1csc2ccc(Cl)cc12`, the inhibition was -1.97%.
In the case of `COCCNc1nc(NCc2ccc(NC(C)=O)cc2)c2sccc2n1`, the inhibition is reported as 51.4% (active).
For `O=c1c(-c2ccccc2)cnc2n1CCS2`, the inhibition was -1.57%.
For `Cc1nc(CC(=O)NNS(=O)(=O)c2ccc(F)c(Cl)c2)cs1`, the inhibition was -1.65%.
`N#Cc1cc([N+](=O)[O-])ccc1Oc1cccc(/C=N/NC(=O)c2ccc(Cl)cc2)c1` gave an inhibition of 0.464%.
With `Cc1ccc(C(=O)O)cc1-c1ccc(/C=C2\SC(=O)N(CC(=O)Nc3ccc4c(c3)OCO4)C2=O)o1` the inhibition was 61.2% (active).
For `C[C@@H](C(=O)Nc1ccc2ccccc2c1)[C@@H]1C[C@@]1(C)[C@@H](NC(=O)c1cccnc1)c1ccccc1`, the inhibition was 0.267%.
Compound `CCN1CCN(c2ccc(S(=O)(=O)N3CCCCC3)cc2NC(=O)Cc2c(Cl)cccc2Cl)CC1` has an inhibition of 1.2%.
For `c1ccc(-c2cc(N3CCCCC3)c3ccccc3n2)cc1`, the inhibition was 67.2% (active).
In the case of `Cn1c(SCC(=O)Nc2ccc(Cl)cc2)nc(O)cc1=O`, the inhibition is reported as -0.456%.
`COc1cc(OC)cc(C(=O)NNC(=O)Cc2cccs2)c1` gave an inhibition of 1.69%.
`CCC(C)N(C(=O)COC(=O)c1nc(Cl)ccc1Cl)C1CCS(=O)(=O)C1` (centres undefined) was tested, and the inhibition was -0.848%.
`O=C(Nc1cc2c3c(c1)C1CCCC1CN3CC1CCCC21)c1ccc([N+](=O)[O-])cc1` (centres undefined) gave an inhibition of 2.81%.
Compound `COc1ccc(CC(NC(C)=O)C(=O)NC2CCN(C(=O)c3ccc(Cl)cc3)CC2)cc1` (centres undefined) has an inhibition of 0.435%.
For `O=C(COc1ccc(/C=N/NC(=O)c2ccc(O)cc2)cc1)Nc1ccc([N+](=O)[O-])cc1`, the inhibition was 71.4% (active).
Work on `CCOC(=O)N1CCN(C(=S)Nc2ccc(C)cc2C)CC1` yielded an inhibition of -1.47%.
With `CC1CCN(C(=S)c2cccc(O)c2)CC1` the inhibition was 0.643%.
Work on `O=C(CCN1C(=O)c2ccncc2C1=O)Nc1ccc2c(c1)OCCO2` yielded an inhibition of 0.479%.
Compound `Cc1sc2ncnc(SCC(=O)Nc3ccc(CN4CCCC4)cc3)c2c1C` has an inhibition of 23.7%.
In the case of `O=C(COc1ccc([N+](=O)[O-])cc1)Nc1ccc(N2CCCC2)cc1`, the inhibition is reported as 59.1% (active).
For `O=C1COc2c1ccc(O)c2O`, the inhibition was 2.2%.
For `Cn1ccc(=Nc2ccc(NC(=O)c3ccc(N=c4ccn(C)c5ccc([N+](=O)[O-])cc45)cc3)cc2)cc1`, the inhibition was 78% (active).
Work on `CCS(=O)(=O)N1Cc2ccccc2CC1C(=O)Nc1ccc(OC)cc1OC` (centres undefined) yielded an inhibition of -0.419%.
`CCCCNC(=O)Cn1nc(C)c(S(=O)(=O)N2CCOCC2)c1C` was tested, and the inhibition was -0.848%.
`O=C(CO/N=C/c1ccccc1OC(F)F)NC1CCCC1` was tested, and the inhibition was -0.427%.
In the case of `O=C(NCc1cccnc1)c1cc(C2CCCN(C(=O)CCCc3ccccc3)C2)on1` (centres undefined), the inhibition is reported as -0.488%.
`COc1cccc(CNc2nc(NCc3cccs3)nc3ccsc23)c1` gave an inhibition of 27%.
In the case of `C=CCn1c(=O)c(C(=O)NCc2ccc3c(c2)OCO3)c(O)c2ccccc21`, the inhibition is reported as 2.01%.
`O=C(Cn1cnc2c(nnn2-c2ccccc2)c1=O)N1CCC(Cc2ccccc2)CC1` gave an inhibition of 1.23%.
In the case of `CCOC(=O)c1sc2nc(C)nc(SCC(N)=O)c2c1C`, the inhibition is reported as -0.32%.
`COc1cc(CCN=Cc2ccccc2O)c([N+](=O)[O-])cc1OC` was tested, and the inhibition was 0.174%.
With `CC(NC(=S)NNS(=O)(=O)c1ccc(C(C)(C)C)cc1)c1ccccc1` (centres undefined) the inhibition was 2.08%.
`Brc1cnc2ccccc2c1N1CCCCC1` was tested, and the inhibition was 4.39%.
`Cc1cc(N2C(=O)C(O)=C(C(=O)c3ccc(C)o3)C2c2ccc(OCc3ccccc3)cc2)no1` (centres undefined) was tested, and the inhibition was 52.5% (active).
`CCSc1nc2c(c(=O)[nH]1)C(c1cccnc1)C(C(=O)OC(C)C)=C(C)N2` (centres undefined) gave an inhibition of -1.3%.
In the case of `C=CCn1c(Oc2ccc(C(=O)OC)cc2)nc2c1c(=O)n(C)c(=O)n2C`, the inhibition is reported as -1.9%.
For `FC(F)(F)c1ccc2c3n(nc2c1)CCN=C3c1ccc(Cl)cc1`, the inhibition was -0.582%.
For `C/C(=N\Nc1ccc(S(N)(=O)=O)cc1[N+](=O)[O-])c1cccs1`, the inhibition was 57.1% (active).
Work on `COc1cccc(CNC(=O)C(=O)NCCC2CCCCN2S(=O)(=O)c2ccc(C)cc2)c1` (centres undefined) yielded an inhibition of 0.141%.
In the case of `CC1C(=O)N(Cc2cn(CC3CCCCC3)nn2)CCS(=O)(=O)N1Cc1ccc(-c2cccc(N(C)C)c2)cc1` (centres undefined), the inhibition is reported as 2.27%.
Work on `CCOC(=O)C1CCN(C(=O)c2ccc3c(=O)n4nc(Nc5ccccc5CC)sc4nc3c2)CC1` yielded an inhibition of 1.95%.
`COc1ccc(NC(=O)CN2C(=O)CSC2=O)cc1` showed an inhibition of -1.92%.
`CC1(C(=O)NCc2ccccc2)CN(S(C)(=O)=O)CC(=O)N1CC(F)(F)F` (centres undefined) was tested, and the inhibition was -0.703%.
`CCOCCCNC(=O)C(NC(=O)Cc1c[nH]c2ccccc12)c1ccc(OC)cc1` (centres undefined) showed an inhibition of -1.16%.
Compound `CCN(CCn1cccn1)Cc1cn[nH]c1-c1ccc(OC)cc1F` has an inhibition of -1.15%.
`COc1ccc2[nH]c(=O)c(-c3noc(-c4ccc(F)cc4)n3)cc2c1` was tested, and the inhibition was 48.8% (active).
`COC(=O)C(C)C1Sc2ccccc2NC1=O` (centres undefined) showed an inhibition of 0.652%.
`COc1cc(NC(=S)N2CCCC(C)C2)c(OC)cc1Cl` (centres undefined) was tested, and the inhibition was 0.265%.
With `O=C(COC(=O)c1ccc([N+](=O)[O-])o1)NC12CC3CC(CC(C3)C1)C2` the inhibition was 1.22%.
Work on `CCOC(=O)N1CCN(Cc2nc3ccc([N+](=O)[O-])cc3c(=O)n2-c2cccc(OC)c2)CC1` yielded an inhibition of -0.855%.
With `Cn1c(CN2CCOCC2)nc2cc(NC(=O)c3ccc(Cl)cc3)ccc21` the inhibition was -0.278%.
With `Cc1cccc(C)c1NC1=NC(=S)N(c2ccc(N(C)C)cc2)C1(C)C` the inhibition was -0.864%.
In the case of `Cn1c(C(=O)OC(C(=O)NC2CCCCC2)c2ccccn2)cc2sccc21` (centres undefined), the inhibition is reported as 0.323%.
Work on `NS(=O)(=O)c1ccc(CCNC(=O)COC(=O)COc2cccc(C(F)(F)F)c2)cc1` yielded an inhibition of -0.314%.
With `COc1ccc(NC(=O)c2cc(=O)[nH]c3ccccc23)cc1S(=O)(=O)N1CCOCC1` the inhibition was -0.651%.
